Measurements taken from ChEMBL document CHEMBL4376902, “CN128: A New Orally Active Hydroxypyridinone Iron Chelator” (J Med Chem, 2020).
Activity calls are given as the source filed them. The rule behind the calls is not given here.

Experiments:
[1] = Toxicity in Sprague-Dawley rat assessed as induction of histopathological changes in bone marrow at 25 to 116 mg/kg, po dosed daily for 4 weeks and measured after additional 4 weeks period in absence of drug; assay type: organism-based; conditions: in vivo, 672 h
[2] = Toxicity in Sprague-Dawley rat assessed as induction of histopathological changes in thymus at 25 to 116 mg/kg, po dosed daily for 4 weeks and measured after additional 4 weeks period in absence of drug; assay type: organism-based; conditions: in vivo, 672 h
Rattus norvegicus [3] = test: Iron scavenging activity in 59Fe-ferritin-loaded rat assessed as iron mobilization level at 450 umol/kg, po dosed 1 hr after 59Fe-ferritin injection and measured 24 hrs after 59Fe-ferritin injection by gamma counting method relative to control; assay type: functional
How it was run: (§1)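 Male SD rats, 300 g, fasted overnight, given about 1 μC 59Fe-ferritin i.v. under isoflurane. Chelator gavaged 1 h later, then rats housed in metabolic cages; food returned 1 h after dosing. Killed 24 h after 59Fe-ferritin. Urine, faeces, liver and gut gamma-counted. 8 rats per condition.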

[4] = Toxicity in Sprague-Dawley rat assessed as induction of mortality at 200 mg/kg, po dosed once daily for 2 months as 5 days per week schedule; assay type: organism-based; conditions: in vivo, 120 h
[5] = Toxicity in Sprague-Dawley rat assessed as induction of histopathological changes in pancreas at 25 to 116 mg/kg, po dosed daily for 4 weeks and measured after additional 4 weeks period in absence of drug; assay type: organism-based; conditions: in vivo, 672 h
Rattus norvegicus [6] = test: Iron scavenging activity in 59Fe-ferritin-loaded rat assessed as iron mobilization level at 150 to 450 umol/kg, po dosed 1 hr after 59Fe-ferritin injection and measured 24 hrs after 59Fe-ferritin injection by gamma counting method relative to control; assay type: functional, organism-based; how it was run: as §1
[7] = Drug uptake in rat bile treated with 150 umol/kg, po (R) -3,4-Dihydroxy-1-(1 -hydroxy-3-phenylpropan-2-yl)-2-methyl- pyridin-1-ium Chloride assessed as compound formation by LC/TOF/MS/MS analysis; assay type: ADME, organism-based; conditions: in vivo
How it was run: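 Bile collected from rats after an oral dose of 150 μmol/kg. Metabolites characterised by β-glucuronidase hydrolysis and LC-TOFMS/MS. M2/M1 ratio followed over 8 h.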

[8] = Metal chelating activity assessed as iron chelation
How it was run: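 Automated spectrophotometric titration at ca. 40 µM iron complex, 50 mm path. pH raised in 0.1-unit steps with 0.1 M KOH, 3 min equilibration per step, up to pH 12.0. Competition with metal hydrolysis species; spectra fitted over 400-700 nm using literature hydrolysis constants to give stability constants.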

Mus musculus [9] = test: Toxicity in mouse assessed as reduction in neutrophils counts at 200 mg/kg, po dosed once daily for 2 months as 5 days per week schedule; conditions: in vivo, 120 h
[10] = Drug metabolism in rat liver microsomes assessed as glucuronidation incubated for 1 hr relative to deferiprone; assay type: ADME, Microsome
How it was run: (§2)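 Compound incubated 1 h with rat or human liver microsomes, n = 4, mean ± SD. Glucuronide formed given as percentage of total chelator added. Oxidative metabolism assessed separately.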

Mus musculus [11] = test: Toxicity in mouse assessed as increase in reticulocyte population at 200 mg/kg, po dosed once daily for 2 months as 5 days per week schedule; conditions: in vivo, 120 h
Mus musculus [12] = test: Toxicity in mouse assessed as reduction in lymphocytes counts at 200 mg/kg, po dosed once daily for 2 months as 5 days per week schedule; conditions: in vivo, 120 h
Mus musculus [13] = test: Toxicity in mouse assessed as reduction in erythrocyte population at 200 mg/kg, po dosed once daily for 2 months as 5 days per week schedule; conditions: in vivo, 120 h
[14] = Drug metabolism in human liver microsomes assessed as glucuronidation incubated for 1 hr relative to deferiprone; assay type: ADME, Microsome; how it was run: as §2
[15] = Drug metabolism in rat liver microsomes assessed as oxidative metabolism incubated for 1 hr relative to deferiprone; assay type: ADME, Microsome
Mus musculus [16] = test: Toxicity in mouse assessed as reduction in total white cell counts at 200 mg/kg, po dosed once daily for 2 months as 5 days per week schedule; conditions: in vivo, 120 h
Mus musculus [17] = test: Toxicity in mouse assessed as reduction in monocytes counts at 200 mg/kg, po dosed once daily for 2 months as 5 days per week schedule; conditions: in vivo, 120 h
Mus musculus [18] = test: Toxicity in mouse assessed as reduction in eosinophils counts at 200 mg/kg, po dosed once daily for 2 months as 5 days per week schedule; conditions: in vivo, 120 h
Mus musculus [19] = test: Toxicity in mouse assessed as effect on platelet population at 200 mg/kg, po dosed once daily for 2 months as 5 days per week schedule; conditions: in vivo, 120 h
[20] = Drug metabolism in human liver microsomes assessed as oxidative metabolism incubated for 1 hr relative to deferiprone; assay type: ADME, Microsome

## Cc1c(O)c(=O)ccn1C [DEFERIPRONE]
[1]
  Activity: Non-Toxic
[2]
  Activity: Non-Toxic
Rattus norvegicus [3]
  Activity: 11.8%
[4]
  Activity: Non-Toxic
[5]
  Activity: Non-Toxic

## Cc1c(O)c(O)cc[n+]1[C@@H](C)CO.[Cl-]
Rattus norvegicus [3]
  Activity: 11.9%

## Cc1c(O)c(O)cc[n+]1CCO.[Cl-]
Rattus norvegicus [3]
  Activity: 4%

## CCc1c(O)c(O)cc[n+]1[C@H](C)CO.[Cl-]
Rattus norvegicus [3]
  Activity: 10.5%

## CCc1c(O)c(O)cc[n+]1[C@H](CO)CC(C)C.[Cl-]
Rattus norvegicus [3]
  Activity: 10.3%

## CCc1c(O)c(O)cc[n+]1[C@H](CO)[C@@H](C)CC.[Cl-]
Rattus norvegicus [3]
  Activity: 5.5%

## Cc1c(O)c(O)cc[n+]1[C@H](C)CO.[Cl-]
Rattus norvegicus [3]
  Activity: 6.5%

## Cc1c(O)c(O)cc[n+]1[C@H](CO)C(C)C.[Cl-]
Rattus norvegicus [3]
  Activity: 18.7%
Rattus norvegicus [6]
  Activity: Dose-dependent effect

## Cc1c(O[C@@H]2O[C@H](C(=O)O)[C@@H](O)[C@H](O)[C@H]2O)c(=O)ccn1[C@@H](CO)Cc1ccccc1
[7]
  Drug uptake: Metabolite_Detected
[8]
  Activity: inactive

## Cc1c(O)c(O)cc[n+]1[C@H](CO)Cc1ccccc1.[Cl-]
Mus musculus [9]
  Activity: Non-Toxic
[10]
  Drug metabolism: Metabolite_Detected
Mus musculus [11]
  Activity: Non-Toxic
Mus musculus [12]
  Activity: Non-Toxic
Mus musculus [13]
  Activity: Non-Toxic
[14]
  Drug metabolism: Metabolite_Detected
Rattus norvegicus [3]
  Activity: 12.8%
[15]
  Drug metabolism: Metabolite_Detected
Mus musculus [16]
  Activity: Non-Toxic
Mus musculus [17]
  Activity: Non-Toxic
[4]
  Activity: Non-Toxic
Mus musculus [18]
  Activity: Non-Toxic
Mus musculus [19]
  Activity: Non-Toxic
[20]
  Drug metabolism: Metabolite_Detected

## CCc1c(O)c(O)cc[n+]1[C@@H](CO)CC(C)C.[Cl-]
Rattus norvegicus [3]
  Activity: 13.6%

## Cc1c(O)c(O)cc[n+]1[C@@H](CO)CC(C)C.[Cl-]
Rattus norvegicus [3]
  Activity: 8.2%

## Cc1c(O)c(=O)ccn1[C@@H](CO[C@@H]1O[C@H](C(=O)O)[C@@H](O)[C@H](O)[C@H]1O)Cc1ccccc1
[7]
  Drug uptake: Metabolite_Detected
[8]
  Activity: Active

## Cc1c(O)c(O)cc[n+]1[C@@H](CO)C(C)C.[Cl-]
Rattus norvegicus [3]
  Activity: 8%

## CCc1c(O)c(O)cc[n+]1[C@H](CO)C(C)C.[Cl-]
Rattus norvegicus [3]
  Activity: 7.9%

## CC[C@H](C)[C@@H](CO)[n+]1ccc(O)c(O)c1C.[Cl-]
Rattus norvegicus [3]
  Activity: 10.8%

## CCc1c(O)c(O)cc[n+]1[C@@H](CO)C(C)C.[Cl-]
Rattus norvegicus [3]
  Activity: 10.6%

## CCc1c(O)c(O)cc[n+]1[C@@H](C)CO.[Cl-]
Rattus norvegicus [3]
  Activity: 16%

## CCc1c(O)c(O)cc[n+]1CCO.[Cl-]
Rattus norvegicus [3]
  Activity: 2.4%

## Cc1c(O)c(O)cc[n+]1[C@H](CO)CC(C)C.[Cl-]
Rattus norvegicus [3]
  Activity: 5.8%

## CCc1c(O)c(O)cc[n+]1[C@H](CO)Cc1ccccc1.[Cl-]
Rattus norvegicus [3]
  Activity: 13.1%

## CCc1c(O)c(O)cc[n+]1[C@@H](CO)Cc1ccccc1.[Cl-]
Rattus norvegicus [3]
  Activity: 22.3%
Rattus norvegicus [6]
  Activity: Dose-dependent effect
